pIC50: −log10 of the molar value.
What was measured:
[1] = system: K562; test: The concentration required for inhibiting the growth of the human K562 chronic myeloid leukemia cells by 50%; type: functional, cell-based
Procedure, shortened: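 Drug exposure was […] in the dark, then cells were washed and plated at 10⁴ cells/well, eight wells per sample, and incubated 4 days. MTT was added for 5 h, formazan dissolved in DMSO and read at 550 nm.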

[2] = system: P815; test: The concentration required for inhibiting the growth of the murine P815 mastocytoma cells by 50%; type: functional, cell-based; conditions: Mus musculus
Procedure, shortened: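 P815 cells grown in DMEM with 10% FBS, HEPES, glutamine and pen/strep, seeded at 80 000 cells/well. Drug in DMSO/DMEM was added to final concentrations from 1.0 × 10^-12 to 1.0 × 10^-4 M, continuous for 72 h at 37 °C, 5% CO2, in quadruplicate. MTT was added for 4 h and solubilised in acid 2-propanol, read at 570/630 nm. IC50 was extrapolated from mean absorbance curves.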

[3] = system: L1210; test: The concentration required for inhibiting the growth of the murine L1210 leukemia cells by 50%; type: functional, cell-based; conditions: Mus musculus
Procedure, shortened: (§1)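 MTT growth inhibition in murine lines grown in DMEM with 10% FBS, HEPES, glutamine, pen/strep at 37 °C, 5% CO2. Seeded 80 000 cells/well, continuous drug exposure (DMSO stock diluted in DMEM) for 72 h, quadruplicate wells per concentration. MTT added for 4 h, formazan dissolved in acid 2-propanol, read at 570 nm (reference 630 nm). IC50 extrapolated from averaged absorbance curves.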

[4] = The concentration required for inhibiting the growth of the murine B16-F0 melanoma cells by 50%; type: functional; conditions: Mus musculus, B16F0; procedure, shortened: as §1

Structure (SMILES)	pIC50 [1]	pIC50 [2]	pIC50 [3]	pIC50 [4]
COC(=O)c1[nH]c2c(O)cc(NC(=O)c3cc4cc(OC)c(OC)c(OC)c4[nH]3)c(CCCl)c2c1C(=O)OC	6.60	5.27	5.38	5.17
COc1cc2cc(C(=O)N3CC(CCl)c4c3cc(O)c3ccccc43)[nH]c2c(OC)c1OC (stereo unspecified)	7.55	–	8.08	7.11
Nc1cc(NC(=O)c2cc3cc(NC(=O)c4cc5ccccc5o4)ccc3[nH]2)c(CCCl)c2ccccc12	–	–	7.06	7.37
COc1ccc2[nH]c(C(=O)Nc3cc(N)c4ccccc4c3CCCl)cc2c1	–	–	6.41	6.59
COc1cc2cc(C(=O)NC3=C(CCCl)CCC(O)=C3)[nH]c2c(OC)c1OC	5.84	–	–	–
COc1cc2cc(C(=O)Nc3cc(O)c4ccccc4c3CCCl)[nH]c2c(OC)c1OC	6.82	7.60	7.26	7.57

Reference: ChEMBL document CHEMBL1144439, “A novel class of in vivo active anticancer agents: achiral seco-amino- and seco-hydroxycyclopropylbenz[e]indolone (seco-CBI) analogues of the duocarmycins and CC-1065” (J Med Chem, 2005)
